Source: PubChem
iPSC survival up: enhancers of human iPSC single-cell survival | hiPSC single-cell survival, ATPlite luminescence; 100% = ROCK inhibitor wells, 0% = DMSO | survival enhancement, % at 20 µM | 0.044% of 360,000 active | AID 602274; in the data active = survival enhancement above about 18%;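 also: cells exposed to compounds for 16 hours before the ATP read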
MPTP block: inhibitors of mitochondrial permeability transition pore; isolated mouse mitochondria, Ca2+ swelling absorbance, 30 min; inhibition, % at 10 µM; 1.4% of 360,000 active;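 active = inhibition of 50% or more, scaled per plate between neutral and stimulator controls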;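 also: 0% = DMSO wells given calcium and 100% = 1 mM EGTA wells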
Apaf-1 inh: inhibitors of human Apaf-1 apoptosome | reconstituted apoptosome caspase-3 activity, DEVD-Rh110 fluorescence | inhibition, % at 20 µM | 0.71% of 330,000 active | AID 489030; active = inhibition of at least 40% at 20 µM;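 also: plate controls were DMSO wells for no effect and DEVD-CHO caspase inhibitor wells for full effect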
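Material: reconstituted apoptosome with Apaf-1, cytochrome c, caspase-9, procaspase-3, dATP / Buffer or medium: pH 7.5 Hepes buffer with CHAPS, BSA, DTT / Also added: cytochrome c with DEVD-Rh110 / Schedule: compound with Apaf-1, dATP, procaspase-3 30 min, then 50 min reaction, room temperature / Technique: rhodamine 110 fluorescence at Ex 480/Em 540 nm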
Exocytosis inh: blocks lytic granule exocytosis | AID 651702 | inhibition, % at 10 µM | TALL-104 LAMP-1 surface exposure, flow cytometry; cells stimulated with thapsigargin and PMA | 0.66% of 360,000 active;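 active = inhibition above about 55%, limit read from the data; inconclusive = no clear call, values can overlap the other calls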
UBC13 polyUb: human UBC13 polyubiquitination inhibition; P61088; UBC13 polyubiquitin chain formation, TR-FRET; inhibition, % at 20 µM; 0.47% of 330,000 active; in the data active = inhibition above about 45%, passing the limit was not always enough; inconclusive = no clear call, values can overlap the other calls
Target sequence (P61088 whole entry, looked up): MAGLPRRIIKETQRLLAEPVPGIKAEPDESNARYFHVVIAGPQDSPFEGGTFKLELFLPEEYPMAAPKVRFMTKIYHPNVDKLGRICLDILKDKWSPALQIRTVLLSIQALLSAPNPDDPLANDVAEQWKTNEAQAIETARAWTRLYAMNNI
beta cell repl: MIN6 beta-cell proliferation induction; proliferation, % at 10 µM; MIN6 cells proliferation, ATPlite luminescence, 48 h; cells starved in 0.2% serum; 100% = growth in 10% serum; 0.29% of 330,000 active; AID 2380;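 active = compounds whose signal lies at least 3.5 SD above the mean of all wells on their plate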;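 also: 0% = DMSO-treated cells in low-serum medium and 100% = 10% serum control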
Exocytosis CP01: blocks lytic granule exocytosis. shares compounds with Exocytosis inh. TALL-104 cells, LAMP-1 externalization, flow cytometry; stimulated with PMA plus thapsigargin. inhibition, % at 10 µM. 11% of 1,500 active; in the data active = inhibition above about 60%;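 also: 0% = stimulated vehicle wells and 100% = unstimulated wells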
* marks the source's active call; other numbers are inactive results; u = inconclusive; x = no result given. Compounds with a hit are over-represented: about 3% of the library has one in this group of screens.

SMILES	iPSC survival up	MPTP block	Apaf-1 inh	Exocytosis inh	UBC13 polyUb	beta cell repl	Exocytosis CP01
CS(=O)(=O)CCC(C(=O)Nc1ccc2c(c1)OCO2)N1Cc2ccccc2C1=O (stereo not drawn)	-0.5	2.7	1.6	0.8	-10.6	-1.9	x
O=C(NC1CCc2ccccc21)c1cc(COc2cncc(Cl)c2)on1 (stereo not drawn)	-0.2	-1.0	24.3	3.7	-1.8	-3.6	x
COc1cc(/C=C/CNC[C@H]2O[C@@H](n3ccc(=O)[nH]c3=O)[C@H](O)[C@@H]2O)ccc1O	2.6	0.6	x	-1.0	x	x	x
Cc1cc(C(=O)N(C)CC(=O)Nc2ccccc2C(F)(F)F)c(C)o1	4.6	0.2	-7.2	61.7*	4.8	2.3	-14.4
COCCN1C(=O)CCC1(C)C(=O)Nc1ccc2ccccc2c1 (stereo not drawn)	2.1	-0.2	x	-1.5	x	x	x
COC(=O)[C@H](Cc1c[nH]c2ccccc12)NC(=O)CCCc1c[nH]c2ccccc12	-0.7	-1.6	-4.0	74.2*	6.7	-1.6	-11.9
CCN(Cc1ccc(C#CCCO)cc1)CC1CCCN(CCc2cccc(F)c2)C1 (stereo not drawn)	-0.8	2.0	15.0	88.2*	-2.1	-4.7	-10.5
O=C(C[C@H]1C/C=C\C[C@H](Cc2ccc(F)cc2)C(=O)O[C@@H](c2ccccc2)CNC1=O)N[C@@H](CO)Cc1ccccc1	1.1	0.1	9.0	56.0*	-13.6	-3.6	-4.0
CN(C(=O)c1ccc(OC2CCN(S(=O)(=O)N(C)C)CC2)cc1)C1CCCCC1	-0.4	0.0	11.7	64.0*	-20.9	-6.0	-1.2
COc1ccc2oc(=O)cc(CN(C)Cc3ccccc3)c2c1	0.0	0.6	-1.3	71.6*	11.3	-2.6	0.4
N#Cc1ccc(NC(=O)Nc2ccc(Oc3ccc(NC(=O)Nc4ccc(C#N)cc4)cc3)cc2)cc1	-0.6	15.5	15.9	62.0*	-7.8	-1.9	81.4*
COc1cc2nc(N(CCCN(C)C)C(=O)c3ccc(C(=O)c4ccccc4)cc3)sc2cc1OC	-0.5	33.0	25.6	16.0	27.4	-7.6	x
COc1ccc(C(O)c2ncc(-c3cccc(OCc4ccccc4)c3)[nH]2)cc1F (stereo not drawn)	6.9	3.3	x	0.7	x	x	x
CN(CCCC(=O)O)c1ccc(N=Nc2ccc([N+](=O)[O-])cc2)cc1	-0.5	36.5	15.7	9.5	-29.4	-3.1	x
CN(C)CCCNc1ncnc2oc(-c3ccccc3)c(-c3ccccc3)c12	-0.8	-2.3	11.3	58.9*	9.0	-3.6	4.3
COc1cc(CNC(C)c2ccccc2)cc(Br)c1OCc1ccc(F)cc1 (stereo not drawn)	0.3	12.1	23.4	65.3*	25.0	-4.5	-13.5
Clc1ccc2nc(N3CCNCC3)nc(-c3ccccc3)c2c1	-4.6	3.7	27.9	86.5*	u	-6.1	58.8
CCc1ccc2nc(N(CCCN(C)C)C(=O)c3ccc(S(=O)(=O)N4CCCc5ccccc54)cc3)sc2c1	-0.4	1.5	32.2	56.5*	33.2	-7.4	23.5
O=C(Nc1nccs1)c1ccc(-c2ccc(F)c(Cl)c2)o1	-0.4	0.3	21.0	-4.4	7.0	-6.2	x
c1ccc(-c2ccccc2-c2nc(-c3cccnc3)no2)cc1	6.9	-0.5	18.3	93.3*	-6.2	-1.3	18.1
COc1cc(NCc2ccccc2)c2ncn(C(C)C)c2c1	-3.5	-0.7	13.2	-6.1	7.7	-3.6	x
Cn1c(=O)c(NC2CCCCC2)c2c3c(cccc31)C(=O)c1ccccc1-2	-0.8	-0.1	3.8	90.0*	-43.1	-4.8	101.0*
O=C1ON=C(c2ccccc2)/C1=C/c1ccc(-c2ccccc2[N+](=O)[O-])o1	-2.7	0.9	x	69.5*	x	x	99.4*
Cc1cc(NC(=O)CCCS(=O)(=O)c2nc(-c3cccs3)cc(C(F)(F)F)n2)no1	-5.0	-3.3	14.5	60.8*	-10.4	-6.6	17.5
NC(=O)C1CCN(c2oc(/C=C/c3ccc(F)cc3)nc2S(=O)(=O)c2ccccc2)CC1	0.2	1.1	27.1	-0.1	2.7	-3.5	x
SMILES	iPSC survival up	MPTP block	Apaf-1 inh	Exocytosis inh	UBC13 polyUb	beta cell repl	Exocytosis CP01
O=C(NC(=S)Nc1ccc(CN2CCOCC2)cc1)c1ccc(-c2cccc(Cl)c2)o1	-0.8	1.8	2.2	58.3*	12.2	-5.9	25.1
C=CCN(C(=O)CCc1ccccc1OC)c1nc(-c2ccc(S(C)(=O)=O)cc2)cs1	0.8	2.0	13.9	82.6*	3.5	-0.6	-11.6
CN(CC(=O)Nc1ccccc1C(F)(F)F)C(=O)C1CC1	0.8	2.2	-11.5	0.1	19.2	1.0	x
CC(=O)Nc1ccc(NC(=O)Nc2ccc3c(c2)N(C)C(=O)CS3)cc1	1.6	8.4	-27.9	-0.5	2.3	-2.7	x
CCN(c1ccccc1)S(=O)(=O)c1ccc(C(=O)N(CCCN(C)C)c2nc3cc4c(cc3s2)OCO4)cc1	1.9	0.8	37.6	69.6*	17.6	-6.8	2.6
O=C(O)Cc1sc(=O)[nH]c1O	3.3	-1.2	x	97.3*	x	x	-14.0
CCOc1ccc2nc(N(CCCN(C)C)C(=O)c3ccc4c(c3)CCCC4)sc2c1	-0.3	1.4	19.4	25.7	41.5	-7.5	x
Cc1ccc(C(=O)CSc2nc(C)cc(SCc3nnc(-c4ccccc4)o3)n2)cc1	-3.8	1.9	3.1	7.8	6.0	0.1	x
N/C(=N\OC(=O)C12CC3CC(CC(C3)C1)C2)c1ccccn1	-1.8	1.0	4.1	0.6	11.6	-2.3	x
CC(NC(=O)CSc1nc2c(c(C(F)(F)F)n1)CCc1ccccc1-2)c1ccccc1 (stereo not drawn)	-0.2	1.5	11.1	58.8*	6.1	-5.2	-2.6
COc1cc(C(=O)Oc2ccccc2OC(=O)c2cc(OC)c(OC)c(OC)c2)cc(OC)c1OC	-0.5	-0.2	x	3.4	x	x	x
CC1CCCN(CCOc2cccc(Oc3ccccc3)c2)C1 (stereo not drawn)	0.4	0.7	7.2	60.0*	7.6	-4.2	-9.7
CC(C)C[C@H]1CN(CCCC[C@H]2CNC(=O)C(=O)N2CCc2ccccc2)C(=O)C(=O)N1CCc1ccccc1	-0.6	-1.6	x	-8.7	x	x	x
COc1cccc(-c2sc3ccc(OC)cc3c2-c2ccc(C(N)=O)cc2)c1	1.4	0.4	17.7	0.2	4.1	-3.6	x
CCN1C(=O)c2cccc3c(S(=O)(=O)N4CCCC4C(=O)O)ccc1c23 (stereo not drawn)	1.1	1.8	-6.9	59.5*	6.7	-1.7	-12.8
CN1CCN(C2=Cc3ccccc3Sc3cc(F)c(Cl)cc32)CC1	-4.9	31.9	9.5	7.2	26.7	-3.5	x
C[C@H](CO)N1C[C@H](C)[C@@H](CN(C)S(C)(=O)=O)Oc2ccc(N(C)C)cc2C1=O	5.7	-3.9	1.2	60.0*	-2.2	0.9	-12.1
